Converted amounts (≈) assume the structure as drawn.
Tests used:
P388 [1] = assay: Median survival time of test animals compared to controls at 50 mg/kg (ip) against P388 Lymphocytic Leukemia in mice; format: functional, Mus musculus
How it was run: (§1)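 P388 leukemia cells were inoculated ip into male CDF1 mice. Treatment began 24 h later, given ip as five daily doses, either as a Klucel (hydroxypropylcellulose) suspension or as an aqueous solution. Acute toxicity was assessed on day 5 and results were read on day 30. The value is median survival of treated versus control mice, as % T/C.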

P388 [2] = assay: Median survival time of test animals compared to controls at 100 mg/kg (ip) against P388 Lymphocytic Leukemia in mice; format: functional, Mus musculus; how it was run: as §1
[3] = Water solubility of the compound; format: ADME; settings: read-out: S
How it was run: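 Excess bis(carbamate) (30-60 mg) in 2 mL distilled water, vortexed 10 min, filtered through Teflon wool and diluted. UV absorbance read at 291 nm. Concentration from a linear Beer's law calibration made with a salt standard (r = 0.998).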

P388 [4] = assay: Log of the tumor cell population at the end of treatment at 50 mg/kg (ip) against P388 Lymphocytic Leukemia in mice; format: functional, Mus musculus
P388 [5] = assay: Log of the tumor cell population at the end of treatment at 25 mg/kg (ip) against P388 Lymphocytic Leukemia in mice; format: functional, Mus musculus
P388 [6] = assay: Weight difference at 50 mg/kg (ip)against P388 Lymphocytic Leukemia in mice; format: functional, Mus musculus
How it was run: (§2)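 Male CDF1 mice given 6×10^6 leukemia cells ip. Five daily ip doses beginning 24 h later, as Klucel suspension or aqueous solution. Acute toxicity on day 5; survival assessed on day 30. Weight difference reported as treated minus control (g).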

P388 [7] = assay: Log of the tumor cell population at the end of treatment at 100 mg/kg (ip) against P388 Lymphocytic Leukemia in mice; format: functional, Mus musculus
P388 [8] = assay: Median survival time of test animals compared to controls at 12.5 mg/kg (ip) against P388 Lymphocytic Leukemia in mice; format: functional, Mus musculus
How it was run: (§3)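 P388 leukemia cells inoculated ip into male CDF1 mice; ip treatment started 24 h later, five daily doses, as Klucel (hydroxypropylcellulose) suspension or aqueous solution. Acute toxicity on day 5. Day-30 median survival of treated versus control mice expressed as % T/C. Weight difference is treated minus control, in grams.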

P388 [9] = assay: Weight difference at 100 mg/kg (ip)against P388 Lymphocytic Leukemia in mice; format: functional, Mus musculus; how it was run: as §2
P388 [10] = assay: Median survival time of test animals compared to controls at 25 mg/kg (ip) against P388 Lymphocytic Leukemia in mice; format: functional, Mus musculus; how it was run: as §1
P388 [11] = assay: Weight difference at 12.5 mg/kg (ip)against P388 Lymphocytic Leukemia in mice; format: functional, Mus musculus; how it was run: as §3
P388 [12] = assay: Weight difference at 25 mg/kg (ip)against P388 Lymphocytic Leukemia in mice; format: functional, Mus musculus; how it was run: as §2
P388 [13] = assay: Log of the tumor cell population at the end of treatment at 12.5 mg/kg (ip) against P388 Lymphocytic Leukemia in mice; format: functional, Mus musculus
B16 [14] = assay: No. of cures on day 60 at 20 mg/kg (ip) against B16 melanocarcinoma in mice; format: functional, Mus musculus
How it was run: (§4)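 Female BDF1 mice given ip 0.5 mL of tumor brei (1.0 g tissue per 10 mL). Nine daily ip doses beginning 24 h later, as Klucel suspensions or a water/Tween-80 suspension. Acute toxicity scored day 5; survival read day 60. Cures counted per 10-animal group at day 60; weight difference reported as treated minus control (g).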

B16 [15] = assay: Median survival time of test animals compared to controls at 80 mg/kg (ip) against B16 melanocarcinoma in mice; format: functional, Mus musculus
How it was run: (§5)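 Female BDF1 mice received B16 tumor brei ip (0.5 mL of 1.0 g tissue per 10 mL). From 24 h later they got nine daily ip doses, suspended in Klucel or water/Tween-80. Acute toxicity was assessed on day 5 and survival was evaluated on day 60. The value is median survival as % T/C, with 10 mice per group and a positive control run in parallel.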

B16 [16] = assay: Median survival time of test animals compared to controls at 5 mg/kg (ip) against B16 melanocarcinoma in mice; format: functional, Mus musculus; how it was run: as §5
B16 [17] = assay: Weight difference at 80 mg/kg (ip) against B16 melanocarcinoma in mice; format: functional, Mus musculus; how it was run: as §4
B16 [18] = assay: Median survival time of test animals compared to controls at 10 mg/kg (ip) against B16 melanocarcinoma in mice; format: functional, Mus musculus; how it was run: as §5
B16 [19] = assay: Median survival time of test animals compared to controls at 40 mg/kg (ip) against B16 melanocarcinoma in mice; format: functional, Mus musculus; how it was run: as §5
B16 [20] = assay: Weight difference at 20 mg/kg (ip) against B16 melanocarcinoma in mice; format: functional, Mus musculus; how it was run: as §4
B16 [21] = assay: Median survival time of test animals compared to controls at 20 mg/kg (ip) against B16 melanocarcinoma in mice; format: functional, Mus musculus; how it was run: as §5
P388 [22] = assay: Median survival time of test animals compared to controls at 6.25 mg/kg (ip) against P388 Lymphocytic Leukemia in mice; format: functional, Mus musculus; how it was run: as §1
B16 [23] = assay: No. of cures on day 60 at 5 mg/kg (ip) against B16 melanocarcinoma in mice; format: functional, Mus musculus; how it was run: as §4
B16 [24] = assay: No. of cures on day 60 at 40 mg/kg (ip) against B16 melanocarcinoma in mice; format: functional, Mus musculus; how it was run: as §4
B16 [25] = assay: No. of cures on day 60 at 80 mg/kg (ip) against B16 melanocarcinoma in mice; format: functional, Mus musculus; how it was run: as §4
P388 [26] = assay: Weight difference at 6.25 mg/kg (ip)against P388 Lymphocytic Leukemia in mice; format: functional, Mus musculus; how it was run: as §2
P388 [27] = assay: Log of the tumor cell population at the end of treatment at 6.25 mg/kg (ip) against P388 Lymphocytic Leukemia in mice; format: functional, Mus musculus
B16 [28] = assay: Weight difference at 10 mg/kg (ip)against B16 melanocarcinoma in mice; format: functional, Mus musculus; how it was run: as §4
B16 [29] = assay: Weight difference at 5 mg/kg (ip)against B16 melanocarcinoma in mice; format: functional, Mus musculus; how it was run: as §4
B16 [30] = assay: No. of cures on day 60 at 10 mg/kg (ip) against B16 melanocarcinoma in mice; format: functional, Mus musculus; how it was run: as §4
B16 [31] = assay: Weight difference at 40 mg/kg (ip)against B16 melanocarcinoma in mice; format: functional, Mus musculus; how it was run: as §4

SMILES | T/C (P388 [1]) [%] | T/C (P388 [2]) [%] | solubility [3] [mM] | Log cell kill (P388 [4]) | Log cell kill (P388 [5]) | Weight change (P388 [6]) [g] | half-life (Half life was determined) [h] | Log cell kill (P388 [7]) | T/C (P388 [8]) [%] | Weight change (P388 [9]) [g] | T/C (P388 [10]) [%] | Weight change (P388 [11]) [g] | Weight change (P388 [12]) [g] | Log cell kill (P388 [13]) | other results
CC(C)NC(=O)OCc1c(COC(=O)NC(C)C)c(-c2ccc(Cl)c(Cl)c2)n2c1CC(OC(=O)CCC(=O)O)C2.CN(C)c1ccncc1 (stereo unspecified) | 111 | 125 | 30 | -1.39 | -1.44 | -2.2 | 2.55 | -1.08 | 106 | -1.8 | 107 | -1.3 | -1.2 | -1.45 | –
CC(C)NC(=O)OCc1c(COC(=O)NC(C)C)c(-c2ccc(Cl)c(Cl)c2)n2c1CC(O)C2 (stereo unspecified) | 150 | 166 | 0.0402 (≈ 20 µg/mL) | 0.85 | 0.46 | -5.6 | 0.517 | 2.16 | 147 | -6.3 | 145 | -2.7 | -3.8 | 0.62 | Cures (B16 [14]): 0; T/C (B16 [15]): 101%; T/C (B16 [16]): 129%; Weight change (B16 [17]): -2.4 g; T/C (B16 [18]): 143%; T/C (B16 [19]): 223%; Weight change (B16 [20]): 0 g; T/C (B16 [21]): 196%; T/C (P388 [22]): 140%; Cures (B16 [23]): 0; Cures (B16 [24]): 4; Cures (B16 [25]): 0; Weight change (P388 [26]): -2.1 g; Log cell kill (P388 [27]): 0.08; Weight change (B16 [28]): 0.2 g; Weight change (B16 [29]): 0.1 g; Cures (B16 [30]): 0; Weight change (B16 [31]): -0.9 g

Reference: ChEMBL document CHEMBL1122293, “Synthesis, evaluation of chemical reactivity, and murine antineoplastic activity of 2-hydroxy-5-(3,4-dichlorophenyl)-6,7-bis(hydroxymethyl)-2,3-dihydro-1H- pyrrolizine bis(2-propylcarbamate) and 2-acyloxy derivatives as potential water-soluble prodrugs” (J Med Chem, 1983)
